Source: ChEMBL document CHEMBL1127468, “A marked change of receptor affinity of the 2-methyl-5-(3-hydroxyphenyl)morphans upon attachment of an (E)-8-benzylidene moiety: synthesis and evaluation of a new class of sigma receptor ligands” (J Med Chem, 1994)
pKi: −log10 of the molar value.

Experiments:
[1] = biological target: Muscarinic acetylcholine receptor; experiment: Inhibition of radioligand [3H]NMS binding to muscarinic receptor of rat brain
[2] = biological target: Glutamate NMDA receptor; experiment: Inhibition of radioligand [3H]TCP binding to PCP site in rat brain; format: tissue-based
[3] = biological target: Glutamate NMDA receptor; experiment: Inhibition of radioligand [3H]TCP binding to rat brain PCP site.
[4] = biological target: Mu-type opioid receptor (Rattus norvegicus, UniProt P33535); experiment: Inhibition of radioligand [3H]DAMGO binding to rat brain mu receptor
Outline: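 Rat brain membranes labelled with [3H]DAMGO (1-3 nM), incubated 4 h at 25 °C in 50 mM Tris-HCl pH 7.4 with protease inhibitor cocktail. Nonspecific binding defined by 20 μM levallorphan. Displacement by 8-10 test drug concentrations, done twice; drug dilutions in 10 mM Tris-HCl pH 7.4 containing 1 mg/mL BSA.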

[5] = biological target: Kappa-type opioid receptor (Cavia porcellus, UniProt P41144); experiment: Inhibition of radioligand [3H]U-69593 binding to kappa 1 receptor of guinea pig brain
Outline: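 Guinea pig brain membranes pretreated with irreversible ligands BIT and FIT to deplete mu and delta sites. Nonspecific binding with 1 μM U69,593. 8-10 drug concentrations, run twice.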

[6] = biological target: Delta-type opioid receptor (Rattus norvegicus, UniProt P33533); experiment: Inhibition of radioligand [3H]DADLE binding to rat brain delta receptor
Outline: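 Rat brain membranes; [3H]DADLE 1.7-2.5 nM, 3-4 h at 25 °C in 10 mM Tris-HCl pH 7.4 with 100 mM choline chloride, 3 mM MnCl2, 100 nM DAMGO to block mu sites, and protease inhibitor cocktail. Nonspecific binding with 20 μM levallorphan. 8-10 test drug concentrations, run twice; dilutions in Tris buffer with 1 mg/mL BSA.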

[7] = tested on: Glutamate NMDA receptor; experiment: Inhibition of radioligand [3H]TCP binding to PCP site in rat brain; No inhibition; format: tissue-based
[8] = Ratio of Ki values tested against sigma receptor and Mu receptor

Sequence of Mu-type opioid receptor (P33535 whole entry): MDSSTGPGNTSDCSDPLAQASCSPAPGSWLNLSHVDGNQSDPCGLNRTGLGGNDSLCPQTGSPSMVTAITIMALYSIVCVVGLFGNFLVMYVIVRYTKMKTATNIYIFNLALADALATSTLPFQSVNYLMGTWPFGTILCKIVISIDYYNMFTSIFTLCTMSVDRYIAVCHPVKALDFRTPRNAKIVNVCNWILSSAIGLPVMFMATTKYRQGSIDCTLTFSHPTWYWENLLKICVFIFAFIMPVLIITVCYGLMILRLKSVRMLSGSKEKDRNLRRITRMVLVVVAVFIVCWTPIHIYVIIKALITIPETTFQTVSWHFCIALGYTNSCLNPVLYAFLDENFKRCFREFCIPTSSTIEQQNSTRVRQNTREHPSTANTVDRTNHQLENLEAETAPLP
Sequence of Kappa-type opioid receptor (P41144 whole entry): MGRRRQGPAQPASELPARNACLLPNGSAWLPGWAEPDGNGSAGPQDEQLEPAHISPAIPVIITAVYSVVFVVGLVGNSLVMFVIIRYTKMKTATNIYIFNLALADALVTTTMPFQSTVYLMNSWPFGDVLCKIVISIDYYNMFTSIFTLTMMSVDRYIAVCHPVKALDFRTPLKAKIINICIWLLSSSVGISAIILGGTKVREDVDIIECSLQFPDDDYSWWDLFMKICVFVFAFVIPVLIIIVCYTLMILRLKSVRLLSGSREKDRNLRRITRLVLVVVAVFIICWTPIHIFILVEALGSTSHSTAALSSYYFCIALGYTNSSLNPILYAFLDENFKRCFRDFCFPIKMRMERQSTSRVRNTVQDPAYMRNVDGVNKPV
Sequence of Delta-type opioid receptor (P33533 whole entry): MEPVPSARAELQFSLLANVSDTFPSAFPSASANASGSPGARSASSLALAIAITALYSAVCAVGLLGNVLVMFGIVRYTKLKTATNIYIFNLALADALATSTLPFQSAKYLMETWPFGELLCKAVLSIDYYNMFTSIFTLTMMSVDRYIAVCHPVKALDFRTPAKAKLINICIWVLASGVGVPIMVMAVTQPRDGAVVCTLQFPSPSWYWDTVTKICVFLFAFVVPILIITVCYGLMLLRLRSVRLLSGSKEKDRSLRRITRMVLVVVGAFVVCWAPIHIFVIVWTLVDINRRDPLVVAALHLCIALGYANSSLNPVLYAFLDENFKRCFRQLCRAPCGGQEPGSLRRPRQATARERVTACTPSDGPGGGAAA

Row | SMILES | Ki [1] | pKi [2] | pKi [3] | pKi [4] | pKi [5] | pKi [6] | Ki [7] | Ratio [8]
1 | COc1cccc(C23CCN(C)C(C2)/C(=C\c2ccccc2)C(=O)C3)c1 (stereo not drawn) | 11.6 µM | < 4.30 |  |  |  |  |  | 
2 | COc1cccc(C23CCN(C)C(CC(=O)C2)C3)c1 (stereo not drawn) | 23.3 µM |  | < 4.00 |  |  |  |  | 
3 | CN1CCC2(c3cccc(O)c3)CC(=O)CC1C2 (stereo in doubt; 4) | 46.4 µM |  |  | 8.26 | 5.99 | 6.49 |  | 
4 | CN1CCC2(c3cccc(O)c3)CC(=O)/C(=C/c3ccc(Cl)c(Cl)c3)C1C2 (stereo not drawn) |  | < 4.00 |  | 8.21 | < 6.30 | 6.62 |  | 
5 | CN1CC[C@@]2(c3cccc(O)c3)CC(=O)/C(=C/c3ccc(Cl)c(Cl)c3)[C@@H]1C2 | 50.3 µM | < 4.00 |  | 7.35 | < 6.30 | < 6.30 |  | 
6 | CN1CCC2(c3cccc(O)c3)CC(=O)/C(=C/c3ccccc3)C1C2 (stereo not drawn) | 14.4 µM | < 4.00 |  | 7.47 | 6.24 | < 6.30 |  | 
7 | CN1CC[C@@]2(c3cccc(O)c3)CC(=O)/C(=C/c3ccccc3)[C@@H]1C2 | 7.4 µM | < 4.00 |  | 6.41 | 6.05 | 5.70 |  | 
8 | CN1CC[C@@]2(c3cccc(O)c3)CC(=O)/C(=C/c3ccc(Cl)c(Cl)c3)[C@H]1C2 | 18.6 µM | < 4.00 |  | 8.35 | < 6.30 | 6.57 |  | 
9 | C[N+]1(C)CCC2(c3cccc(O)c3)CC(=O)/C(=C/c3ccccc3)C1C2.[I-] (stereo not drawn) | 14.7 µM |  |  | < 6.15 | < 5.30 | < 6.00 | Not Active | < 7.7
10 | CN1CC[C@]2(c3cccc(O)c3)CC(=O)/C(=C/c3ccccc3)[C@H]1C2 | 26 µM | ~4.00 |  | 7.42 | 5.96 | 6.13 |  | 
11 | CN1CCC2(c3cccc(O)c3)CC(=O)CC1C2 (stereo in doubt) | 25.3 µM |  | < 4.00 | 8.06 | 6.31 | 6.92 |  | 
